# A selection: hits, their analogues and other compounds. The true share with any hit is near 1.3%.
# S100A4 inh HTS: blocks human S100A4 binding to myosin IIA peptide. P26447. inhibition, % at 10.7 µM. hit rate 0.14% among 360,000. AID 652163. S100A4/TAMRA-MyoIIA peptide fluorescence polarization;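 active = mean inhibition of at least 70% across replicates, with every replicate also reaching that level; inconclusive = mean inhibition reaches 70% but some replicates fall short; inactive = mean inhibition below 70%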
# Target sequence (P26447 whole entry, looked up): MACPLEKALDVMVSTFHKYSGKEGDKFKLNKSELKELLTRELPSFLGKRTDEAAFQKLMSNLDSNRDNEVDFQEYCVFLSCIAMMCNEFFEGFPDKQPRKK
#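 incubation = readout 5 min after mixing, signal stable up to 60 min | system = S100A4 monomer protein | buffer or medium = HEPES pH 7.2 with CaCl2, KCl, NaCl, DTT, Triton | benchmarks = neutral control DMSO, positive control TFP | also added = fluorescent myosin IIA peptide, 5 nM | compound dosing = one concentration per compound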
# XiGFP reactiv: activators of X-chromosome reactivation in mouse fibroblasts. XiGFP mouse fibroblasts, % GFP-positive cells imaging, 3 d; cells co-treated with 5-aza-dC sensitizer; scaled so ellipticine positive control = 100%. hit rate 0.055% among 360,000. activation, % at 7.58 µM. AID 743238;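 active = mean normalized replicate activation at least 10% and every replicate at or above 10%; inconclusive = only one of the two criteria met; inactive = mean below 10% and not all replicates reach 10%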;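 note: 0% = median of on-plate neutral control wells and 100% = ellipticine 6 µM median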
#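 System: 68-5-11 XiGFP fibroblast line; Timing: 3 days compound exposure; Compound dosing: one concentration, pinned; Benchmarks: positive control ellipticine, 6 µM final; Buffer or medium: DMEM containing 5-aza-dC.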
# CASP6 VEID inh: blocks human caspase-6 cleavage activity; purified caspase-6, Z-VEID-R110 cleavage fluorescence; inhibition, % at 12.5 µM; hit rate 0.53% among 350,000;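 active = mean inhibition across replicates at least about 35%, with every replicate also reaching that limit, limit read from the data; inconclusive = only one of the two criteria met; inactive = neither criterion met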;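 note: 0% = median of neutral control wells and 100% = no fluorescence left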
# AF4-AF9 inh: inhibitors of human MLL-AF4/AF9 interaction; AID 651704; hit rate 0.47% among 350,000; inhibition, % at 10 µM; P42568; AlphaScreen, biotin-AF4 peptide binding to FLAG-AF9;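 active = every replicate reaching a set inhibition limit, whatever the replicate mean, cut at about 25% in these data; inconclusive = mean inhibition reaches that limit but some replicates miss it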;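 note: 0% = plate neutral control median and 100% = total signal loss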
# Target sequence (P42568 whole entry, looked up): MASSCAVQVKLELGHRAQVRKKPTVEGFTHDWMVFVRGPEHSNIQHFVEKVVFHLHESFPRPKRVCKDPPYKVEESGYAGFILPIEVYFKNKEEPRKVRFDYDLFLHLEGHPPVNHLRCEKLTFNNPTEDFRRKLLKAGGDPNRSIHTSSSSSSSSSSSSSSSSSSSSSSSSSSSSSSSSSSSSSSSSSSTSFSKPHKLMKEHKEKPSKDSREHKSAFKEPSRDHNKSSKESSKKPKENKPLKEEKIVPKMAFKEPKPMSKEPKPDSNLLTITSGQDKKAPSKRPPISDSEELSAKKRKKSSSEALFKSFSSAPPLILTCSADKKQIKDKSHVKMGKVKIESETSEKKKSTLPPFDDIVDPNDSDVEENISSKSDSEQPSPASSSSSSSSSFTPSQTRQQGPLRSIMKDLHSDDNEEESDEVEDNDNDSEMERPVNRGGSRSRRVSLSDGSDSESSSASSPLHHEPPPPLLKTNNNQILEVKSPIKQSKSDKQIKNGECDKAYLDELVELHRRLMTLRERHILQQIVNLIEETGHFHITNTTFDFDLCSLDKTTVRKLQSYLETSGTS
# RAD54 branch: inhibitors of human RAD54 branch migration; RAD54 Holliday junction branch migration, FAM/BHQ fluorescence; inhibition, % at 10.4 µM; hit rate 0.14% among 360,000;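 active = mean normalized replicate activity at least 40 and at least half of replicates scoring 40 or more; inconclusive = only one of the two criteria met; inactive = mean below 40 and under half of replicates reaching 40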;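 note: 0% = median of neutral control wells and 100% = median of positive control wells; inhibitors cause a drop in the FAM fluorescence signal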
# RAD52 anneal inh: inhibitors of human RAD52 DNA annealing | P43351 | recombinant RAD52 DNA annealing, FRET fluorescence | inhibition, % at 18.7 µM | hit rate 0.46% among 360,000;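 active = every replicate showing at least 50% inhibition; inconclusive = mean inhibition at least 50% but not in every replicate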
# Alpha interfer: interferes with the AlphaScreen assay signal. shares compounds with AF4-AF9 inh. AlphaScreen interference counter-screen, signal luminescence. AC50, µM (series often up to 12 µM), without a hit: at the top dose activity change, negative = inhibition. hit rate 45% among 530; cut-off not given, nearly all actives have AC50 up to about 14 µM
# DNA binder FP: counter-screen for RAD52 inhibitors: DNA binding compounds; AC50, µM; hit rate 8% among 1,000; AID 652128; shares compounds with RAD52 anneal inh; Salmon sperm DNA/acridine orange FP displacement;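 active = fitted half-maximal concentration for signal loss at or below twice the highest dose tested, in every separate run, actives reach about 64 µM in these data; inconclusive = runs disagree, or flat partial signal loss, or poor fit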
# * = called active by the depositor; i = inactive; ? = inconclusive; nt = no result shown; ! = a repeat was not active.
SMILES,S100A4 inh HTS,XiGFP reactiv,CASP6 VEID inh,AF4-AF9 inh,RAD54 branch,RAD52 anneal inh,Alpha interfer,DNA binder FP
Cc1cc(C)cc(-n2c3ccc(NC(=O)Cc4cccc5ccccc45)cc3c(=O)n2C)c1,-1.4,1.2,0.8,-0.2,2.4,-14.1,nt,nt
O=C1CN(S(=O)(=O)c2ccccc2)C[C@H]2[C@@H](c3ccc(Br)cc3)[C@@H](CO)N12,3.8,0.3,-1.3,0.9,nt,1.7,nt,nt
C[C@@H]1CCCCO[C@H](CN(C)C(=O)NC2CCCCC2)[C@H](C)CN([C@H](C)CO)C(=O)c2cc(NC(=O)Cc3ccccc3)ccc2O1,nt,0.0,nt,nt,nt,nt,nt,nt
c1ccc(-c2cc3c(N4CCCC4)ncnc3s2)cc1,-4.3,0.4,5.0,1.2,nt,-10.8,nt,nt
O=C1c2c(O)ccc(O)c2C(=O)c2c(NCCNCCO)ccc(NCCNCCO)c21,5.6,-0.2,-238.3,96.6*,122.2*,101.8*,0.355µM*,1.48µM*!
C#CCOCCOCCOCCNc1nc(N2CCN(C(=O)[C@H](CCCCN)n3cc(CN)nn3)CC2)nc(N2CCN(C(=O)[C@H](CCCN=C(N)N)n3cc(C(N)[C@H](C)CC)nn3)CC2)n1 (stereo not given in full),-6.1,-0.2,-218.5,45.1*,-16.9,77.3*,-10.4%,?
O=C(C[n+]1ccccc1)N/N=C/c1ccco1,9.5,0.0,-90.9,7.6,nt,50.3*,nt,i
O=C(c1ccc(-c2cc(O)c3ncccc3c2)cc1)N1CCNCC1,21.1,0.1,-79.1,91.9*,21.6,101.0*,3.93µM*,i
C#CCOCCOCCOCCNc1nc(N2CCN(C(=O)[C@H](CCCCN)n3cc(CN)nn3)CC2)nc(N2CCN(C(=O)[C@H](CC(N)=O)n3cc(C(N)[C@H](C)CC)nn3)CC2)n1 (stereo not given in full),2.9,0.1,-140.9,?,-52.4,64.4*,-13.2%,i
CCN1CCN(Cc2ccc(C(=O)Nc3ccc(C)c(NCc4cnc(NC(=O)OC)cn4)c3)cc2C(F)(F)F)CC1,0.3,-0.1,-30.8,19.5,-9.2,96.5*!,nt,i
Cc1csc(=O)n1CC(=O)OCC(=O)NCc1ccccc1,-0.4,0.2,-1.3,-1.0,nt,-11.3,nt,nt
CCCCCc1ccc(OCCCC[n+]2cccc(C)c2)c(CCCCC)c1,-0.4,0.0,-41.3,?,nt,76.3*,nt,i
CCN(Cc1ccccc1)c1ccc(/C=N/N=C(N)N)cc1,2.5,-0.1,4.4,53.2*,6.9,91.9*,10.3µM*,i
C[C@H](CO)N1C[C@H](C)[C@@H](CN(C)Cc2ccccc2C(F)(F)F)OCc2cnnn2CCCC1=O,nt,0.0,nt,nt,nt,nt,nt,nt
CN1CCN(CCCNCc2cn(CCC#N)c3ccccc23)CC1,5.3,0.0,-205.2,25.0*,14.6,63.1*,nt,i
CCN1CCN(Cc2ccc(NC(=O)c3cccc(-c4ccc5nc(NC(=O)C6CC6)sc5n4)c3)cc2C(F)(F)F)CC1,3.0,0.6,-7.9,10.4,nt,66.6*,nt,i
C#CCOCCOCCOCCNc1nc(N2CCN(C(=O)[C@H](CCCCN)n3cc([C@@H](N)[C@H](C)CC)nn3)CC2)nc(N2CCN(C(=O)[C@H](CCCCN)n3cc([C@@H](N)CC(N)=O)nn3)CC2)n1,49.8,0.1,-260.4,60.2*,-19.6,53.8*,nt,i
CCC(=O)N(C)C[C@H]1Oc2cc(C#Cc3ccncc3)ccc2S(=O)(=O)N([C@@H](C)CO)C[C@@H]1C,-8.1,0.3,0.5,?,-2.4,-7.9,-18.0%,nt
COc1ccc(CNC(=O)C[C@@H]2C[C@@H]3c4cc(NS(C)(=O)=O)ccc4O[C@@H]3[C@@H](CO)O2)cc1,-8.3,0.1,0.5,0.8,6.8,7.4,nt,nt
C[C@@H]1CN([C@@H](C)CO)C(=O)Cc2cc(N(C)C)ccc2O[C@H]1CN(C)Cc1ccc(Oc2ccccc2)cc1,nt,-1.1,nt,nt,nt,nt,nt,nt
O=C(C[C@H]1CC[C@H]2[C@@H](COC[C@@H](O)CN2S(=O)(=O)c2ccccc2)O1)NCCN1CCCC1,7.7,0.1,-2.2,0.2,nt,4.1,nt,nt
Cc1ccccc1-c1ccc([C@@H]2[C@@H](CO)N3C(=O)CN(C(=O)c4cccnc4)C[C@@H]23)cc1,nt,0.4,nt,nt,nt,nt,nt,nt
O=C(COC(=O)c1ccccc1)NC1CCCC1,-10.1,0.1,-5.3,-3.9,0.8,-4.9,nt,nt
COc1cccc(OCC(O)CN2CCC(CN3C(=O)c4cccc5cccc(c45)C3=O)CC2)c1 (stereo not given),-2.6,0.0,-2.8,33.8*,nt,86.0*,-10.1%,i
O=C(Cc1ccccn1)NCC[C@@H]1CC[C@@H](NC(=O)Nc2ccc(Cl)cc2)[C@H](CO)O1,-8.8,0.5,0.5,-28.5,6.8,4.2,nt,nt
SMILES,S100A4 inh HTS,XiGFP reactiv,CASP6 VEID inh,AF4-AF9 inh,RAD54 branch,RAD52 anneal inh,Alpha interfer,DNA binder FP
C[C@@H]1CN([C@H](C)CO)C(=O)c2cc(NC(=O)C3CC3)ccc2O[C@@H]1CN(C)S(=O)(=O)c1cccs1,-0.3,0.2,0.9,-1.1,2.2,-1.7,nt,nt
N=C(N)c1ccc(/C=C/c2ccc(C(=N)N)cc2O)cc1,-14.1,0.0,-50.1,60.6*,nt,96.5*,-29.2%,i
Cc1ccc(-c2cnc3c(c2)C(=O)N([C@H](C)CO)C[C@@H](C)[C@@H](CN(C)S(C)(=O)=O)O3)cc1,-15.3,-1.1,-1.1,-4.9,2.9,-1.5,nt,nt
O=C(NC[C@@H]1CC[C@H]2[C@H](CN2C(=O)CN2CCOCC2)O1)NC1CCCCC1,3.9,nt,-1.0,-3.3,nt,-26.9,nt,nt
O=C(/C=C/c1ccco1)NCc1ccc(F)cc1,-3.1,1.4,2.9,-2.2,nt,-10.7,nt,nt
CC1CN(C)C(C)c2c1oc1ccc(N)cc21 (stereo not given),-8.3,-0.2,-19.4,35.0*,nt,94.5*,-25.9%,i
COc1ccccc1NC(=O)N1CC[C@@H]2[C@H]1c1cc(-c3cccc(F)c3)ccc1N(C)[C@H]2CO,5.8,0.1,0.1,7.3,-7.1,1.8,nt,nt
O=C(N[C@@H]1CC[C@@H](CCNC(=O)C2CCC2)O[C@@H]1CO)c1ccncc1,-1.1,0.4,1.1,-4.4,-2.1,-12.5,nt,nt
CCCCCN=C(N)N/N=C/c1c[nH]c2ccc(OC)cc12,9.3,-0.1,nt,35.0*,23.6,55.8*,-39.3%,i
O=C(N/N=C/c1sc(N2CCCCC2)nc1-c1cccs1)C1CC1,-8.0,0.0,0.7,23.2,nt,-44.2,-20.4%,nt
Cc1ccc(NC(=O)CN2C(=O)S/C(=C\c3cc(C)n(C)c3C)C2=O)cc1,nt,nt,nt,nt,1.5,nt,nt,nt
